# Platelet DG rel – platelet dense granule release activity; human platelet-rich plasma, SFLLRN dense granule ATP release, luminescence; AID 1663; 300,000 tested, 0.22% active; inhibition, %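 (compounds screened at 7.5 µM in platelet-rich plasma)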;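 active means mean replicate score, as percent of positive control, at or above 50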
# Wee1 stabilizer – human Wee1 degradation inhibition, primary screen. AID 1321. HeLa Luc-Wee1K328M stability, luciferase luminescence; 100% = proteasome inhibitor MG132 effect. reporter increase, % at 5 µM. 220,000 tested, 1.2% active. P30291;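 active means activation above the mean of all tested compounds plus 3 SD, set per screening run, cut at about 8.8% in these data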;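 further: cells exposed to compound for 20 h before luminescence read; 0% = DMSO alone and 100% = MG132 at 30 µM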
# Target sequence (P30291 whole entry K328M): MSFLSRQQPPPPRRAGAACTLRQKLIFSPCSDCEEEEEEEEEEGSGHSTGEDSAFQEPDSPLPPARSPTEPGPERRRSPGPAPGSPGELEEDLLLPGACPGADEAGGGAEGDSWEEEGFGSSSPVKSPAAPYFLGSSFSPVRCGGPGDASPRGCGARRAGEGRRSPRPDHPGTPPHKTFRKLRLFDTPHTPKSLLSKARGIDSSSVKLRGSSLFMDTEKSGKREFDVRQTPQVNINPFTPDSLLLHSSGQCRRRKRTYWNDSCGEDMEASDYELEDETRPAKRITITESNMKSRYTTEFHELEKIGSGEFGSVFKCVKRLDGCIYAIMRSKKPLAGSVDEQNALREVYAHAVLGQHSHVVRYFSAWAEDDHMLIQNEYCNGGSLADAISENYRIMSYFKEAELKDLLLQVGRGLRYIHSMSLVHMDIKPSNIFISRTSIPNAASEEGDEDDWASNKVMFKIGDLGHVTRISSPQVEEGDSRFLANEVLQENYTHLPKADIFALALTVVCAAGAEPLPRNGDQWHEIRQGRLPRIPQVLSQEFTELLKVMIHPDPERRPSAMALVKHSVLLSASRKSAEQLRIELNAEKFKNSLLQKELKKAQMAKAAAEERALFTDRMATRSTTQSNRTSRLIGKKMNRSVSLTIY
# FXIIa inh 1536 – inhibitors of human coagulation factor XIIa; purified FXIIa, Boc-QGR-AMC fluorogenic substrate, 2 h; P00748; inhibition, % at 5 µM; AID 800; 220,000 tested, 0.3% active; in the data active means inhibition above about 40%;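 further: 0% = enzyme with no compound and 100% = blank without enzyme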
# hK5 inh – blocks human kallikrein 5 protease activity; recombinant hK5, fluorogenic AMC substrate cleavage; inhibition, % at 5 µM; 210,000 tested, 0.59% active;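 active means inhibition of 40% or more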;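 further: 0% = enzyme controls without compound and 100% = no-enzyme blanks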
# FXIa inh 1536 – inhibitors of human coagulation factor XIa | P03951 | purified FXIa, Boc-Glu-Ala-Arg-AMC fluorogenic substrate | inhibition, % at 5 µM | 220,000 tested, 0.14% active;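 active means inhibition of at least 40%; inactive means inhibition below 40%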;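 further: fluorescence of freed AMC excited at 355 nm; 0% = enzyme without compound and 100% = no enzyme blank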
# thrombin 1536 – inhibitors of human thrombin. P00734. alpha-thrombin, Boc-VPR-AMC fluorogenic substrate cleavage. inhibition, % at 5 µM. 220,000 tested, 0.26% active;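 active means inhibition at or above 40%; inactive means inhibition below 40%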;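 further: 0% = enzyme with no compound and 100% = wells without enzyme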
#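 System: human alpha-thrombin protein; Compound dosing: one concentration per compound, 5 µM, with 0.2% DMSO; Timing: reaction at room temperature; Technique: AMC fluorescence, 355/460 nm; Controls: enzyme without compound as high, wells lacking enzyme as low.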
# * hit, by the source's call; nt = no result given. An excerpt weighted towards active compounds, which were near 1.8% of everything screened.
SMILES,Platelet DG rel,Wee1 stabilizer,FXIIa inh 1536,hK5 inh,FXIa inh 1536,thrombin 1536
CCOC(=O)C1(CCOc2ccccc2)CCN(Cc2ccc3nonc3c2)CC1,-1,-1,12,2,3,-3
COc1ccc(C(=O)n2ccc(C)n2)cc1Br,nt,-3,19,70*,7,7
COc1ccc(/C=N/Nc2snc(SC)c2C#N)cc1OC,52*,3,-7,1,-3,4
Cc1cc(O)c(C(C)C)cc1NC(=O)c1ccc(Cl)cc1,-3,-2,11,-2,-2,-3
Cc1c(NC(=O)COC(=O)CCC(=O)c2ccc(Cl)cc2)c(=O)n(-c2ccccc2)n1C,0,9.4*,10,-3,-6,-22
COCCNC(=O)C1CC(=O)N(c2ccc(OC)cc2)C1c1ccc(OC)cc1 (stereo not drawn),-3,-1,8,-5,1,-13
COc1ccc(Br)cc1CNC(=O)CCN1C(=O)COc2ccccc21,4,11*,12,-3,-1,0
Cc1c(Cl)cccc1Nc1nc(N)nc(CN2CCc3ccccc3C2)n1,nt,4,43*,-26,27,0
Cc1cc(C)c2[nH]c(=O)c(CN(Cc3nnnn3C3CCCC3)C3CCCCC3)cc2c1,-6,0,-5,42*,-2,3
CC1(c2ccccc2)NC(=O)N(CC(=O)N2CCN(S(=O)(=O)c3ccccc3[N+](=O)[O-])CC2)C1=O (stereo not drawn),57*,nt,nt,nt,nt,nt
CCc1ccc(-n2c(=O)c3ccccc3n(CC(=O)C(C)(C)C)c2=O)cc1,3,1,-4,-11,-6,-3
O=C(Oc1ccccc1N1C(=O)C2CCCCC2C1=O)c1ccccc1 (stereo not drawn),7,3,16,2,8,4
Cc1ccc(NC(=O)CN2C(=O)c3ccccc3C2=O)c(C)c1,2,nt,nt,nt,nt,nt
CCC(=O)Nc1cccc(-c2nc3ccccc3c(=O)o2)c1,-5,2,18,47*,13,6
COc1ccc(C2/C(=C(/O)c3ccc(C)cc3)C(=O)C(=O)N2C)cc1 (stereo not drawn),0,0,5,-31,4,-2
O=C(COc1ccccc1Cl)Nc1ccccc1C(=O)N1CCCCC1,3,nt,nt,nt,nt,nt
O=C(COC(=O)/C=C/c1ccc(Cl)cc1Cl)NCc1ccco1,0,9.7*,4,-7,-4,-6
CCn1c(SCC(=O)Nc2cccnc2Cl)nnc1-c1ccccc1,-10,-1,106*,62*,8,25
CCOc1cc(S(=O)(=O)NCCc2ccc(OC)c(OC)c2)c(OCC)cc1-n1cnnn1,0,1,12,-23,-6,-1
COc1ccc(C(=O)O/N=C(\N)c2ccccc2)cc1,67*,nt,nt,nt,nt,nt
COc1cccc(-n2cc(CNC(=O)C3CCC(=O)N(C4CC4)C3)cn2)c1 (stereo not drawn),-16,nt,nt,nt,nt,nt
COc1cccc(N2C(=NC(=O)C3CCCCC3)SC3CS(=O)(=O)CC32)c1 (stereo not drawn),-28,nt,nt,nt,nt,nt
COc1ccc(-n2ncc3c(NCc4ccco4)ncnc32)cc1,8,3,17,-7,4,1
CC(C)Cn1c(=O)c(C(=O)NCc2ccccn2)c(O)c2ccccc21,2,12*,-1,-3,-5,-8
Cn1ncc2c(NNC(=O)c3ccccc3Cl)ncnc21,-3,9.3*,10,-47,4,-2
SMILES,Platelet DG rel,Wee1 stabilizer,FXIIa inh 1536,hK5 inh,FXIa inh 1536,thrombin 1536
CCN(CC)CCNC(=O)c1ccc(NC(=O)C2CC(=O)N(c3ccc4c(c3)OCCO4)C2)cc1 (stereo not drawn),4,nt,nt,nt,nt,nt
Cc1ccc(CNC(=O)CN(c2cccc([N+](=O)[O-])c2)S(=O)(=O)c2ccccc2)cc1,-5,6,10,-9,0,-4
Cc1nn(Cc2c(F)c(F)c(F)c(F)c2F)c(C)c1NC(=O)c1cccc(COc2ccccc2Cl)c1,10,15*,14,-13,5,4
COc1cc(C(=O)O/N=C2/C=C(C)C(=O)C=C2C)cc(OC)c1OC,-2,0,60*,-6,0,-2
CCOC(=O)c1c(NC(=O)CSc2ncccn2)sc2c1CCN(Cc1ccccc1)C2,2,6,5,43*,6,39
CC1=C(C(=O)Nc2ccc(C)cc2)C(c2ccc(C)o2)C2=C(CC(C)(C)CC2=O)N1 (stereo not drawn),-9,2,45*,-10,23,-5
COc1ccc(CCNC(=O)CCCCCNc2nc(=S)[nH]c3ccccc23)cc1OC,-15,10*,13,-3,12,1
COC(=O)CN1C(=O)C(O)(CC(=O)c2cccc(Br)c2)c2ccccc21 (stereo not drawn),2,-1,14,-8,4,-1
COc1ccccc1CNC(=O)CCS(=O)(=O)c1cccc2nonc12,3,9.8*,5,-8,-10,-7
Cc1ccccc1NC(=O)CN(C)S(=O)(=O)c1cccs1,1,nt,nt,nt,nt,nt
Cc1ccc(SCc2cn3ccccc3n2)cc1,-27,9.3*,13,0,3,4
Cc1nc(S/C(C(=O)O)=C2/C(=O)Nc3ccccc32)n[nH]1,61*,-3,-1,2,-1,-2
CCOc1cc(NC(=S)NCCCN2CCOCC2)c(OCC)cc1NC(=O)c1ccccc1,0,1,12,nt,1,-1
CC(=O)ONC(=Nc1ccccc1)c1nonc1N,-5,1,10,4,5,1
C[C@H](NC(=O)OC(C)(C)C)C(=O)N/N=C/C1=Cc2ccccc2OC1,3,9.7*,4,3,8,-5
O=C(NCc1ccccn1)c1cn(-c2ccccc2)nc1-c1ccc(Cl)cc1,3,3,-4,21,-9,58*
CN(C)/C=C/C(=O)c1cccc(Cl)c1,10,0,2,-28,-6,16
CCC(=O)O[C@]1(C(=O)CCl)[C@@H](C)C[C@H]2[C@@H]3CCC4=CC(=O)C=C[C@]4(C)[C@@]3(F)[C@@H](O)C[C@@]21C,-5,9.3*,8,-7,1,nt
Cc1ccccc1C(=O)Nc1ccccc1C(=O)N1CCC(C)CC1,-3,nt,nt,nt,nt,nt
Cc1ccc(S(=O)(=O)N2CCN=C2c2ccccc2)cc1C,nt,-2,17,45*,22,24
Cn1c(/C=C/c2ccc(Br)cc2)nc2ccccc2c1=O,-5,nt,nt,nt,nt,nt
CCn1c(C(C)NC(=O)c2cccs2)nc2ccccc21 (stereo not drawn),2,5,7,-6,-6,-6
CCOc1ccccc1CN1C(=O)NC2(CCCCCC2)C1=O,-9,nt,nt,nt,nt,nt
CC(=O)n1nc(-c2ccccc2)nc1NCc1ccc(F)cc1,-6,1,16,-17,5,98*
CC(C)CCC(C(=O)O)C(C)CC(=O)Nc1ccn(-c2ccccc2)n1 (stereo not drawn),1,-5,-2,-5,-6,-13
CCS(=O)(=O)N1Cc2ccccc2CC1C(=O)N(C)CC(=O)Nc1ccc(F)c(F)c1F (stereo not drawn),1,nt,nt,nt,nt,nt
COc1cc(NC(=O)COC(=O)/C=C/c2ccccc2Cl)cc(OC)c1,-52,9.0*,12,-13,7,-9
CCn1c(CNc2ccc(C(=O)O)cc2)nc2ccccc21,-2,-2,13,-15,-4,-1

# Screening results from PubChem BioAssay.
